Data set [1] concerns Liver. The experiment in a line: AUC (0 to last) in mouse liver assessed as 2'-deoxy-2'-spirooxetane uridine triphosphate at 50 mg/kg, po. It is filed as ADME, organism-based. The conditions noted are these: in vivo. A digest of the protocol:
(§1)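 Oral dose 50 mg/kg, formulated in 20% HP-β-cyclodextrin. Prodrug and triphosphate were measured in plasma and liver (ng/mL or ng/g). Parameters derived were Cmax, tmax, AUC0-last, AUC0-inf and t1/2. Some prodrug data come from two independent studies.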

The subject of data set [2] is Hepatocyte. Nature of the data set: Prodrug conversion in mouse cryopreserved hepatocytes assessed as 2'-deoxy-2'-spirooxetane uridine triphosphate level per million cells at 10 uM after 2 hrs by LC-MS/MS analysis. It is filed as ADME, cell-based. A digest of the protocol:
(§2)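 Plated cryopreserved hepatocytes (study B) incubated with 10 µM unlabeled prodrug for 2, 8 or 24 h. Triphosphate measured in cell lysates and expressed as pmol/million hepatocytes. Quantification limit 2 ng/10^6 cells.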

Data set [3] is described as follows: AUC (0 to last) in dog plasma at 50 mg/kg, po. The arrangement: dose 50 mg/kg, route oral, time 0 - last. The data set is classed as ADME, organism-based, Canis lupus familiaris. A digest of the protocol:
as §1

The test system of data set [4] is Hepatocyte. Nature of the data set: Drug metabolism in human hepatocytes assessed as ((4R,5R,7R,8R)-5-(2,4-dioxo-3,4-dihydropyrimidin-1(2H)-yl)-8-hydroxy-1,6-dioxaspiro[3.4]octan-7-yl)methyl dihydrogen phosphate formation in presence of CYP2C8 and CYP2C9 inhibitor montelukast by LC-MS/MS analysis. It is filed as ADME, cell-based.
Data set [5] has as its system Hepatocyte. The experiment in a line: Prodrug conversion in mouse cryopreserved hepatocytes assessed as 2'-deoxy-2'-spirooxetane uridine triphosphate level per million cells at 10 uM after 24 hrs by LC-MS/MS analysis. It is filed as ADME, cell-based. A digest of the protocol:
as §2

In data set [6] the test system is Hepatocyte. The experiment in a line: Prodrug conversion in human cryopreserved hepatocytes assessed as 2'-deoxy-2'-spirooxetane uridine triphosphate level per million cells at 10 uM after 2 hrs by LC-MS/MS analysis. It is filed as ADME, cell-based. A digest of the protocol:
as §2

For data set [7], the system named is Hepatocyte. Nature of the data set: Prodrug conversion in mouse cryopreserved hepatocytes assessed as 2'-deoxy-2'-spirooxetane uridine triphosphate level per million cells at 10 uM after 8 hrs by LC-MS/MS analysis. It is filed as ADME, cell-based. A digest of the protocol: as §2
The subject of data set [8] is Liver. Nature of the data set: AUC (0 to infinity) in rat liver assessed as 2'-deoxy-2'-spirooxetane uridine triphosphate at 50 mg/kg, po. It is filed as ADME, organism-based. The arrangement: dose 50 mg/kg, time infinity, route oral. The conditions noted are these: in vivo. A digest of the protocol: as §1
In data set [9] the test system is Liver. Nature of the data set: Tlast in dog liver at 50 mg/kg, po. It is filed as ADME, organism-based, Canis lupus familiaris. As to conditions: in vivo. A digest of the protocol:
(§3)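 Single oral dose of 50 mg/kg formulated in 20% HP-β-cyclodextrin. Prodrug and its triphosphate were measured in plasma and liver (ng/mL or ng/g) over time, and Cmax, tmax, AUC, tlast and t1/2 were derived. For some analytes, data from two independent studies are reported.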

Data set [10] deals with Liver. The experiment in a line: AUC (0 to last) in rat liver at 50 mg/kg, po. The data set is classed as ADME, organism-based. The conditions noted are these: in vivo. A digest of the protocol: as §1
The test system of data set [11] is Hepatocyte. The experiment in a line: Drug level in human hepatocytes treated with JNJ-54257099 in presence of CYP2C8 and CYP2C9 inhibitor montelukast by LC-MS/MS analysis. The data set is classed as ADME, cell-based.
For data set [12], the system named is Hepatocyte. Nature of the data set: Prodrug conversion in human hepatocytes assessed as 2'-deoxy-2'-spirooxetane uridine triphosphate formation in presence of PDE4 inhibitor rolipram by LC-MS/MS analysis. It is filed as ADME, cell-based.
In data set [13] the test system is Liver. Nature of the data set: AUC (0 to infinity) in mouse liver at 50 mg/kg, po. The arrangement: dose 50 mg/kg, route oral, time infinity. The conditions noted are these: in vivo. The data set is classed as ADME, organism-based. A digest of the protocol: as §1
In data set [14] the test system is Hepatocyte. The experiment in a line: Prodrug conversion in human primary hepatocytes assessed as 2'-deoxy-2'-spirooxetane uridine triphosphate formation measured at 8 hrs by LC-MS/MS analysis. The data set is classed as ADME, cell-based. A digest of the protocol:
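Hepatocyte primary cultures followed over time for triphosphate formation in cell lysates: rat and mouse up to 24 h, human up to 96 h.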

In data set [15] the test system is Liver. Nature of the data set: Tmax in mouse liver assessed as 2'-deoxy-2'-spirooxetane uridine triphosphate at 50 mg/kg, po. The data set is classed as ADME, organism-based. As to conditions: in vivo. A digest of the protocol:
as §3

Data set [16] concerns Liver. Nature of the data set: Tmax in rat liver assessed as 2'-deoxy-2'-spirooxetane uridine triphosphate at 50 mg/kg, po. The conditions noted are these: in vivo. The data set is classed as ADME, organism-based. A digest of the protocol: as §3
The nature of data set [17]: Tmax in rat liver at 50 mg/kg, po. It is filed as ADME, organism-based. A digest of the protocol: as §3
Data set [18] concerns Hepatocyte. The experiment in a line: Prodrug conversion in human hepatocytes assessed as 2'-deoxy-2'-spirooxetane uridine triphosphate formation in presence of PDE5 inhibitor sildenafil by LC-MS/MS analysis. It is filed as ADME, cell-based.
Data set [19] concerns Hepatocyte. Nature of the data set: Drug metabolism in human hepatocytes assessed as ((4R,5R,7R,8R)-5-(2,4-dioxo-3,4-dihydropyrimidin-1(2H)-yl)-8-hydroxy-1,6-dioxaspiro[3.4]octan-7-yl)methyl dihydrogen phosphate formation in presence of PDE5 inhibitor sildenafil by LC-MS/MS analysis. The data set is classed as ADME, cell-based.
A short description of data set [20]: Prodrug conversion in dog cryopreserved hepatocytes assessed as 2'-deoxy-2'-spirooxetane uridine triphosphate level per million cells at 10 uM after 2 hrs by LC-MS/MS analysis. It is filed as ADME, cell-based, Canis lupus familiaris, Hepatocyte. A digest of the protocol:
as §2

Data set [21] has as its system Hepatocyte. The experiment in a line: Prodrug conversion in human primary hepatocytes assessed as 2'-deoxy-2'-spirooxetane uridine triphosphate level per million cells at 2 uM after 4 hrs using radiolabelled compound by LC-MS/MS analysis. It is filed as ADME, cell-based. A digest of the protocol: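 Study A: fresh primary hepatocyte cultures from mouse, rat, dog and human incubated with tritiated prodrug at 2 or 62.5 µM for 4 or 24 h. Triphosphate in cell lysates reported as pmol/million hepatocytes. Duplicate or single measurements.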

Data set [22] has as its system Hepatocyte. Nature of the data set: Drug metabolism in mouse primary hepatocyte supernatant assessed as 1-[(4aR,6R,7R,7aR)-2-hydroxy-2-oxidodihydro-4H-spiro[furo[3,2-d][1,3,2]dioxaphosphinine-7,2'-oxetan]-6-yl]pyrimidine-2,4(1H,3H)-dione formation at 2 to 62.5 uM after 4 to 24 hrs using radiolabelled compound by HPLC analysis. The data set is classed as ADME, cell-based. As to conditions: hepatocytes. A digest of the protocol: (§4)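 Fresh primary hepatocyte cultures incubated with tritiated prodrug (5'-[3H]) at 2 and 62.5 µM for 4 and 24 h. Supernatants taken after protein precipitation and profiled by HPLC with radioactivity detection. Cell lysates profiled for metabolites by radio-LC. Cyclic monophosphate also measured by LC/MS/MS.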

A short description of data set [23]: Drug metabolism in dog primary hepatocyte supernatant assessed as 1-((4R,5R,7R,8R)-8-hydroxy-7-(hydroxymethyl)-1,6-dioxaspiro[3.4]octan-5-yl)pyrimidine-2,4(1H,3H)-dione formation at 2 to 62.5 uM after 4 to 24 hrs using radiolabeled compound by HPLC analysis. It is filed as ADME, cell-based, Canis lupus familiaris. As to conditions: hepatocytes. A digest of the protocol:
(§5)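 Study A: primary cultured hepatocytes (mouse, rat, dog, human) incubated with 2 or 62.5 µM 5'-[3H]-labelled prodrug for 4 and 24 h. Cell lysates were analysed for triphosphate. Supernatants were protein-precipitated and profiled by HPLC with radioactivity detection. Cyclic monophosphate was also assessed by LC/MS/MS.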

Data set [24] is described as follows: Stability in dog primary hepatocytes assessed as parent compound level at 2 to 62.5 uM after 4 hrs using radiolabeled compound by LC-MS/MS analysis. It is filed as ADME, cell-based, Canis lupus familiaris, Hepatocyte. A digest of the protocol:
as §4

A short description of data set [25]: Drug metabolism in dog primary hepatocytes assessed as ((4R,5R,7R,8R)-5-(2,4-dioxo-3,4-dihydropyrimidin-1(2H)-yl)-8-hydroxy-1,6-dioxaspiro[3.4]octan-7-yl)methyl dihydrogen phosphate formation at 2 to 62.5 uM after 4 hrs using radiolabeled compound by LC-MS/MS analysis. The data set is classed as ADME, cell-based, Canis lupus familiaris, Hepatocyte. A digest of the protocol:
as §5

Data set [26] has as its system Hepatocyte. The experiment in a line: Stability in mouse primary hepatocyte supernatant assessed as parent compound level at 2 uM after 4 to 24 hrs using radiolabeled compound by HPLC analysis. The data set is classed as ADME, cell-based. As to conditions: hepatocytes; call rule not given here.
Data set [27] can be described thus: Drug metabolism in dog primary hepatocytes assessed as 1-[(4aR,6R,7R,7aR)-2-hydroxy-2-oxidodihydro-4H-spiro[furo[3,2-d][1,3,2]dioxaphosphinine-7,2'-oxetan]-6-yl]pyrimidine-2,4(1H,3H)-dione formation at 2 to 62.5 uM after 4 hrs using radiolabelled compound by LC-MS/MS analysis. It is filed as ADME, cell-based, Canis lupus familiaris, Hepatocyte. A digest of the protocol:
as §5

Data set [28] can be described thus: Drug metabolism in dog primary hepatocyte supernatant assessed as 1-[(4aR,6R,7R,7aR)-2-hydroxy-2-oxidodihydro-4H-spiro[furo[3,2-d][1,3,2]dioxaphosphinine-7,2'-oxetan]-6-yl]pyrimidine-2,4(1H,3H)-dione formation at 2 to 62.5 uM after 4 to 24 hrs using radiolabelled compound by HPLC analysis. The data set is classed as ADME, cell-based, Canis lupus familiaris. As to conditions: hepatocytes. A digest of the protocol: as §5

The term AUC(0-t) denotes the area under the concentration-time curve up to a stated or last time point. Read a low AUC(0-t) as less exposure. As usually defined, the Tmax is the time from dosing to the highest level.

Take `CC(C)O[P@@]1(=O)OC[C@H]2O[C@@H](n3ccc(=O)[nH]c3=O)[C@@]3(CCO3)[C@@H]2O1`: the results for the AUClast with Liver [1] and in the data set on Liver [10] were 126982 ng·h/g and 2489 ng·h/g, respectively. The Drug metabolism in the data set with Hepatocyte [2] was 0.538 pmol; in the data set on Hepatocyte [4], “metabolite_detected”; in the data set on Hepatocyte [5], 0.519 pmol; in the data set on Hepatocyte [6], 0.087 pmol; with Hepatocyte [7], 0.95 pmol; with Hepatocyte [12], “metabolite_notdetected”. Also, the Drug metabolism result is “metabolite_detected” in the data set with Hepatocyte [14], “metabolite_notdetected” in the data set with Hepatocyte [18], “metabolite_notdetected” in the data set with Hepatocyte [19] and below 2 ng in [20]. The AUC(0-t) in data set [3] was 25600 ng·h/mL. Moreover, the AUC came out at 758393 ng·h/g in the data set with Liver [8] and 1706 ng·h/g with Liver [13]. The Tlast with Liver [9] was 24 h. Besides, the Drug uptake result with Hepatocyte [11] is “Active”. Further, the values for the Tmax (with Liver [15]; in the data set on Liver [16]; in data set [17]) were 2 h, 4 h and 1 h, respectively.
Take `[3H]C1O[P@](=O)(OC(C)C)O[C@@H]2[C@@H]1O[C@@H](n1ccc(=O)[nH]c1=O)[C@@]21CCO1` (stereo partly drawn): the Drug metabolism with Hepatocyte [21] is recorded as 0.023 pmol; in the data set with Hepatocyte [22], “metabolite_detected”; in data set [23], “metabolite_detected”; in data set [25], “metabolite_detected”; in data set [27], “metabolite_detected”; in [28], “metabolite_detected”. The Stability entry (in data set [24]; in the data set with Hepatocyte [26]) was “Stable” each time.

The record behind these values is ChEMBL document CHEMBL3826882, “Discovery of 1-((2R,4aR,6R,7R,7aR)-2-Isopropoxy-2-oxidodihydro-4H,6H-spiro[furo[3,2-d][1,3,2]dioxaphosphinine-7,2'-oxetan]-6-yl)pyrimidine-2,4(1H,3H)-dione (JNJ-54257099), a 3'-5'-Cyclic Phosphate Ester Prodrug of 2'-Deoxy-2'-Spirooxetane Uridine Triphosphate Useful for HCV Inhibition” (J Med Chem, 2016).
